In ChEMBL document CHEMBL1137351, “Discovery of conformationally constrained tetracyclic compounds as potent hepatitis C virus NS5B RNA polymerase inhibitors” (J Med Chem, 2006):

Experiments:
[1] = tested on: Caco-2; test: Cytotoxicity against Caco-2 cells; format: functional; conditions: Homo sapiens
[2] = tested on: Caco-2; test: (§1) Permeability across Caco-2 cells; format: ADME, cell-based; conditions: human
[3] = tested on: Huh-5-2; test: Inhibition of replication of HCV 1b BK RNA in Huh5-2 cells in presence of 10% fetal calf serum; format: functional, cell-based, Hepacivirus hominis; conditions: Homo sapiens, genotype 1b BK
Method in brief: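 Huh-5-2 cells carrying the HCV replicon, assayed in medium with 10% FCS. EC50 is the mean of three independent experiments, with standard deviations within 30% of the mean.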

[4] = biological target: RNA-directed RNA polymerase (Hepacivirus hominis, UniProt O39930); test: Inhibition of HCV NS5B RNA polymerase
Chain of RNA-directed RNA polymerase (O39930 whole entry): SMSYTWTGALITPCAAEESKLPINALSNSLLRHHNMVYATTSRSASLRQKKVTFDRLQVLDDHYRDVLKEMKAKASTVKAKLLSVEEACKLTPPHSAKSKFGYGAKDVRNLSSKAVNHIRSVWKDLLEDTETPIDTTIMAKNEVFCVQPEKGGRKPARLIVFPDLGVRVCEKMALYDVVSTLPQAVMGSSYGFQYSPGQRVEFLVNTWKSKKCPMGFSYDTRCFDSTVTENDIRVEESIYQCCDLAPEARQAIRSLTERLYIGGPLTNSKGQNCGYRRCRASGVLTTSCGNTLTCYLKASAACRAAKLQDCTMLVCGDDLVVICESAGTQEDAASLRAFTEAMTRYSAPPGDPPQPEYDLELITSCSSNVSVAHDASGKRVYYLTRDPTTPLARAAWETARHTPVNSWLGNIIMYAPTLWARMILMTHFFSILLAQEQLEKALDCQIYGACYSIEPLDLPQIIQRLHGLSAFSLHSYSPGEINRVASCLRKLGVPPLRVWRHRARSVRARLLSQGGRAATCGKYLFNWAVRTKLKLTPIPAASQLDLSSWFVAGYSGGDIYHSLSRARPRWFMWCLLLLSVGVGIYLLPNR

[5] = as §1; format: ADME, cell-based; conditions: human, read-out: permeability
[6] = tested on: Huh-5-2; test: Inhibition of replication of HCV 1b BK RNA in Huh5-2 cells in presence of 10% fetal calf serum and 4% human serum albumin; format: functional, cell-based, Hepacivirus hominis; conditions: genotype 1b BK
Method in brief: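 Huh-5-2 replicon cells in medium with 10% FCS plus 4% human serum albumin. EC50 is the average of two experiments.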

| Compound | CC50 [1] [nM] | Activity [2] | EC50 [3] [nM] | IC50 [4] [nM] | Papp [5] [×10⁻⁶ cm/s] | EC50 [6] [nM] |
| --- | --- | --- | --- | --- | --- | --- |
| CC(=O)N1CCn2c(c(C3CCCCC3)c3ccc(C(=O)O)cc32)-c2ccccc21 | > 20000 | Active | 1100 | 120 | – | – |
| CN(C)CCN1CCn2c(c(C3CCCCC3)c3ccc(C(=O)O)cc32)-c2ccccc21.Cl.Cl | > 20000 | – | 53 | 18 | 19.2 | 200 |
| CN1CCn2c(c(C3CCCCC3)c3ccc(C(=O)O)cc32)-c2ccccc21 | > 20000 | Active | 590 | 19 | – | 6500 |
| O=C(O)c1ccc2c(C3CCCCC3)c3n(c2c1)CCCc1ccccc1-3 | – | – | 3000 | 77 | – | – |
| O=C(O)c1ccc2c(C3CCCCC3)c3n(c2c1)CCOc1cc(OCc2ccccc2)ccc1-3 | – | – | – | 17 | – | – |
| O=C(O)c1ccc2c(C3CCCCC3)c3n(c2c1)CCOc1ccccc1-3 | – | – | 860 | 26 | – | – |
| CN(C)C(=O)CN1CCn2c(c(C3CCCCC3)c3ccc(C(=O)O)cc32)-c2ccccc21 | > 20000 | – | 210 | 24 | 51.9 | 4300 |
| Cl.Cl.O=C(O)c1ccc2c(C3CCCCC3)c3n(c2c1)CCN(CCN1CCCCC1)c1ccccc1-3 | > 20000 | – | 35 | 9 | 18.6 | 84 |
| O=C(O)c1ccc2c(C3CCCCC3)c3n(c2c1)Cc1ccccc1-3 | – | – | > 10000 | 210 | – | – |
| Cl.O=C(O)c1ccc2c(C3CCCCC3)c3n(c2c1)CCNc1ccccc1-3 | > 20000 | – | 570 | 21 | 55.9 | > 10000 |
| CC(C)N1CCn2c(c(C3CCCCC3)c3ccc(C(=O)O)cc32)-c2ccccc21 | > 20000 | Active | 1500 | 36 | – | – |
| O=C(O)c1ccc2c(C3CCCCC3)c3n(c2c1)COc1ccccc1-3 | – | – | 4200 | 140 | – | – |
| O=C(O)c1ccc2c(C3CCCCC3)c3n(c2c1)CCN(Cc1ccccc1)c1ccccc1-3 | > 20000 | Active | 550 | 41 | – | – |
| O=C(O)c1ccc2c(C3CCCCC3)c3n(c2c1)CCSc1ccccc1-3 | – | – | 1400 | 38 | – | – |
| O=C(O)c1ccc2c(C3CCCCC3)c3n(c2c1)CCc1ccccc1-3 | – | – | 6000 | 140 | – | – |
| Cn1c(-c2ccc(OCc3ccccc3)cc2)c(C2CCCCC2)c2ccc(C(=O)O)cc21 | – | – | – | 120 | – | – |
| O=C(O)c1ccc2c(C3CCCCC3)c3n(c2c1)CCN(CCc1ccccc1)c1ccccc1-3 | > 20000 | Active | 310 | 26 | – | – |
